Reference: ChEMBL document CHEMBL1141114, “Adenosine kinase inhibitors. 5. Synthesis, enzyme inhibition, and analgesic activity of diaryl-erythro-furanosyltubercidin analogues” (J Med Chem, 2005)

Key:
Adenosine kinase = Adenosine kinase (Homo sapiens, UniProt P55263); assay: Inhibitory concentration against human recombinant adenosine kinase using [14C]AMP as radioligand
Rattus norvegicus [1] = assay: Percent inhibition of the licking and biting behavior in response to formalin injection at a dose of 20 mg/Kg when given orally in rat by formalin paw assay; (n=6); type: functional; conditions: po
In short: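 Rats got 20 mg/kg orally in PEG 400 vehicle 2 h before intraplantar formalin, n = 6. Activity is expressed as % inhibition of licking and biting behaviour.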

[2] = Plasma clearance at a dose of 3 mg/Kg in dog when given orally; type: ADME, organism-based, Canis lupus familiaris; conditions: po
In short: (§1)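 Rats and dogs, n = 3 per group. Oral dosing at 3 mg/kg as a suspension in 0.1% methylcellulose; intravenous dosing at 1 mg/kg as a solution in 75% PEG 400/25% saline. Plasma sampled at 0.25, 0.5, 1, 2, 4, 8 and 24 h and drug levels measured by HPLC. […] Parameters reported as mean ± S.D.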

[3] = Bioavailability at a dose of 3 mg/Kg in dog when given orally; type: ADME, organism-based, Canis lupus familiaris; conditions: in vivo, po; in short: as §1
[4] = Bioavailability at a dose of 3 mg/Kg in rat when given orally; type: ADME, organism-based; conditions: in vivo, po; in short: as §1
[5] = Plasma clearance at a dose of 1 mg/kg in dog when given i.v.; type: ADME, organism-based, Canis lupus familiaris; set-up: dose 1 mg/kg, route intravenous; conditions: iv; in short: as §1
[6] = Plasma clearance at a dose of 1 mg/Kg in rat when given i.v.; type: ADME, organism-based; conditions: iv; in short: as §1
[7] = Time required to be halved at a dose of 1 mg/kg in dog when given i.v.; type: ADME, organism-based, Canis lupus familiaris; set-up: dose 1 mg/kg, route intravenous; conditions: in vivo, iv; in short: as §1
[8] = Time required to be halved at a dose of 1 mg/Kg in rat when given i.v.; type: ADME, organism-based; conditions: in vivo, iv; in short: as §1
[9] = Time required to be halved at a dose of 3 mg/Kg in dog when given orally; type: ADME, organism-based, Canis lupus familiaris; conditions: in vivo, po; in short: as §1
[10] = Time required to be halved at a dose of 3 mg/Kg in rat when given orally; type: ADME, organism-based; conditions: in vivo, po; in short: as §1
[11] = Plasma clearance at a dose of 3 mg/Kg in rat when given orally; type: ADME, organism-based; conditions: po; in short: as §1
[12] = Distributed volume at a dose of 1 mg/kg in dog when given i.v.; type: ADME, organism-based, Canis lupus familiaris; set-up: dose 1 mg/kg, route intravenous; conditions: in vivo, iv; in short: as §1
[13] = Distributed volume at a dose of 1 mg/Kg in rat when given i.v.; type: ADME, organism-based; conditions: in vivo, iv; in short: as §1
[14] = Distributed volume at a dose of 3 mg/Kg in dog when given orally; type: ADME, organism-based, Canis lupus familiaris; conditions: in vivo, po; in short: as §1
[15] = Distributed volume at a dose of 3 mg/Kg in rat when given orally; type: ADME, organism-based; conditions: in vivo, po; in short: as §1
[16] = Area under the plot of plasma concentration at a dose of 1 mg/kg in dog when given i.v.; type: ADME, organism-based, Canis lupus familiaris; set-up: dose 1 mg/kg, route intravenous; conditions: iv, read-out: AUC 0-24h; in short: as §1
[17] = Area under the plot of plasma concentration at a dose of 1 mg/Kg in rat when given i.v.; type: ADME; conditions: iv; in short: as §1
[18] = Area under the plot of plasma concentration at a dose of 3 mg/Kg in dog when given orally; type: ADME, Canis lupus familiaris; conditions: po, read-out: AUC 0-24h; in short: as §1
[19] = Area under the plot of plasma concentration at a dose of 3 mg/Kg in rat when given orally; type: ADME; conditions: po; in short: as §1
[20] = Maximum time to achieve plasma concentration at a dose of 3 mg/Kg in dog when given orally; type: ADME, organism-based, Canis lupus familiaris; conditions: po; in short: as §1
[21] = Maximum time to achieve plasma concentration at a dose of 3 mg/Kg in rat when given orally; type: ADME, organism-based; conditions: po; in short: as §1
Rattus norvegicus [22] = assay: Effective dose for the […] effect measured after 2 hr when given orally in rat by rotarod assay.; type: functional; conditions: po
In short: (§2)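 Fasted male SD rats (90–110 g) were dosed orally at 10–300 mg/kg in 0.1% MC. They were first trained to walk on a rotarod at 5 rpm for 150 s. Walking time, as a measure of sedation and ataxia, was recorded at 0, 0.5, 1, 2 and 5 h after dosing, with a 150 s cutoff.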

Rattus norvegicus [23] = assay: Effective dose for the […] effect measured after 5 h when given orally in rat by rotarod assay.; type: functional; conditions: po; in short: as §2
Rattus norvegicus [24] = assay: Effective dose for the analgesic effect measured at 3 hr after administration when given orally by hot plate assay; (n=6); type: functional; conditions: po
In short: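 Fasted male SD rats (150–200 g) were gavaged with vehicle or graded doses. Hind-paw lick latency on a 50 °C hot plate (60 s max) was measured before dosing and at 0.5–4 h after.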

Rattus norvegicus [25] = assay: Effective dose of the licking and biting behavior in response to formalin injection at a dose of 20 mg/Kg when given orally in rat by formalin paw assay; (n=6); type: functional; conditions: po
[26] = Maximum plasma concentration at a dose of 1 mg/kg in dog when given i.v.; type: ADME, organism-based, Canis lupus familiaris; set-up: dose 1 mg/kg, route intravenous; conditions: iv; in short: as §1
[27] = Maximum plasma concentration at a dose of 1 mg/Kg in rat when given i.v.; type: ADME, organism-based; set-up: dose 1 mg/Kg, route intravenous; conditions: iv; in short: as §1
[28] = Maximum plasma concentration at a dose of 3 mg/Kg in dog when given orally; type: ADME, organism-based, Canis lupus familiaris; set-up: dose 3 mg/Kg, route oral; conditions: po; in short: as §1
[29] = Maximum plasma concentration at a dose of 3 mg/Kg in rat when given orally; type: ADME, organism-based; set-up: dose 3 mg/Kg, route oral; conditions: po; in short: as §1
Monkey = assay: Effective dose for the analgesic effect measured after bradykinin injection when given orally by marmoset monkey bradykinin-induced licking; (n=6); type: functional; conditions: po
In short: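 Six male marmosets (Callithrix jacchus, 250–340 g) got 0.3, 3, 10 or 30 mg/kg po, or 0.1% MC vehicle. At 60 min, 100 μL of 1 mM bradykinin in saline was injected intraplantar, alternating feet. Pain behaviour was scored 0–3 every 15 s for 15 min from video. Sessions were 2 weeks apart.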

Rattus norvegicus [30] = assay: Effective dose for the analgesic effect measured after carrageenan injection when given orally by carrageenan-induced mechanical hyperalgesia test; type: functional; conditions: po
In short: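 Fasted male SD rats (100–120 g) were dosed orally with 1, 3 or 10 mg/kg in 0.1% MC 1 h before intraplantar carrageenan (1%, 100 μL/paw). Mechanical hyperalgesia was read by Randall-Selitto analgesimeter at 3, 4 and 5 h after carrageenan.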

Rattus norvegicus [31] = assay: Percent inhibition of the analgesic effect measured after carrageenan injection at a dose of 20 mg/Kg therapeutic when given orally by carrageenan-induced thermal hyperalgesia test; type: functional
In short: (§3)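 Fasted male SD rats (160–180 g) were injected in the right hind plantar paw with lambda carrageenan (2 mg in 100 μL). They were gavaged with 20 mg/kg or vehicle (PEG400/0.2% Tween/5% propylene glycol), either 0.5 h before (prophylactic) or 2 h after (therapeutic) carrageenan. Hargreaves heat withdrawal was measured in the inflamed and control paws at 3.5–4.5 h.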

Rattus norvegicus [32] = assay: Percent inhibition of the analgesic effect measured after carrageenan injection at a dose of 20 mg/Kg prophylactic when given orally by carrageenan-induced thermal hyperalgesia test; type: functional; in short: as §3

Chain of Adenosine kinase (P55263 whole entry): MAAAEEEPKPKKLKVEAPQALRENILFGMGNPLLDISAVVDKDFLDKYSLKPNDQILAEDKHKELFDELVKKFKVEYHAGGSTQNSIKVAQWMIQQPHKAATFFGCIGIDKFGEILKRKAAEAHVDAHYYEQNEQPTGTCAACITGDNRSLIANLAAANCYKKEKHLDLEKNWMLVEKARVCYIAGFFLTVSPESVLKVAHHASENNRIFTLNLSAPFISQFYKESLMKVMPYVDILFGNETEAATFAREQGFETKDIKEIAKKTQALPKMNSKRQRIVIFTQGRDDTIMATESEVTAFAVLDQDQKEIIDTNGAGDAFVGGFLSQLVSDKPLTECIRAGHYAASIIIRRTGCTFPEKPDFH

O[C@@H]1[C@H](O)CO[C@H]1n1cc(-c2ccccc2)c2c(Nc3ccc4c(c3)OCCO4)ncnc21
IC50 (Adenosine kinase): 4 nM
inhibition in vivo at 20 mg/kg (Rattus norvegicus [1]): 80%

N#Cc1ccc(Nc2ncnc3c2c(-c2ccc(Cl)cc2)cn3[C@@H]2OC[C@@H](O)[C@H]2O)cc1
IC50 (Adenosine kinase): 7 nM
inhibition in vivo at 20 mg/kg (Rattus norvegicus [1]): 75%

CCOc1cccc(Nc2ncnc3c2c(-c2ccccc2)cn3[C@@H]2OC[C@@H](O)[C@H]2O)c1
IC50 (Adenosine kinase): 2 nM
inhibition in vivo at 20 mg/kg (Rattus norvegicus [1]): 76%

CCOc1ccc(-c2cn([C@@H]3OC[C@@H](O)[C@H]3O)c3ncnc(Nc4ccccc4OC)c23)cc1
IC50 (Adenosine kinase): 5.3 nM
inhibition in vivo at 20 mg/kg (Rattus norvegicus [1]): 16%

O[C@@H]1[C@H](O)CO[C@H]1n1cc(-c2ccccc2)c2c(Nc3ccc(Br)cc3)ncnc21
IC50 (Adenosine kinase): 5 nM
inhibition in vivo at 20 mg/kg (Rattus norvegicus [1]): 33%

O[C@H]1[C@H](n2cc(-c3ccccc3)c3c(Nc4ccc(F)cc4)ncnc32)OC2(CC2)[C@H]1O
IC50 (Adenosine kinase): 0.3 nM

O[C@@H]1[C@H](O)CO[C@H]1n1cc(-c2ccccc2)c2c(Nc3ccc(F)cc3)ncnc21
IC50 (Adenosine kinase): 6 nM
CL/F [2]: 6.67 mL/min/kg
bioavailability [3]: 60%
bioavailability [4]: 61.2%
clearance [5]: 6.67 mL/min/kg
clearance [6]: 21.7 mL/min/kg
half-life [7]: 3.9 h
half-life [8]: 3.2 h
half-life [9]: 4 h
half-life [10]: 3 h
CL/F [11]: 25 mL/min/kg
Vd [12]: 2 L/kg
Vd [13]: 6.9 L/kg
Vd [14]: 2.2 L/kg
Vd [15]: 6.2 L/kg
AUC [16]: 2970 ng·h/mL
AUC0-8h [17]: 785 ng·h/mL
AUC [18]: 5340 ng·h/mL
AUC0-8h [19]: 1440 ng·h/mL
Tmax [20]: 1.6 h
Tmax [21]: 3.5 h
ED50 (Rattus norvegicus [22]): 21.7 mg/kg
ED50 (Rattus norvegicus [23]): 11.9 mg/kg
ED50 (Rattus norvegicus [24]): 16 mg/kg
inhibition in vivo at 20 mg/kg (Rattus norvegicus [1]): 76%
ED50 (Rattus norvegicus [25]): 3.6 mg/kg
Cmax [26]: 585 ng/mL
Cmax [27]: 523 ng/mL
Cmax [28]: 628 ng/mL
Cmax [29]: 135 ng/mL
ED50 (Monkey): 3.8 mg/kg
ED50 (Rattus norvegicus [30]): 2.4 mg/kg
Inhibition (Rattus norvegicus [31]): 99%
Inhibition (Rattus norvegicus [32]): 151%

CCOc1ccc(-c2cn([C@@H]3OC[C@@H](O)[C@H]3O)c3ncnc(Nc4ccc(C#N)cc4)c23)cc1
IC50 (Adenosine kinase): 2 nM
inhibition in vivo at 20 mg/kg (Rattus norvegicus [1]): 84%

CC1(C)O[C@@H](n2cc(-c3ccccc3)c3c(Nc4ccccc4)ncnc32)[C@H](O)[C@@H]1O
IC50 (Adenosine kinase): 4000 nM

C[C@H]1O[C@@H](n2cc(-c3ccccc3)c3c(Nc4ccc(F)cc4)ncnc32)[C@H](O)[C@@H]1O
inhibition in vivo at 20 mg/kg (Rattus norvegicus [1]): 59%

CCOc1ccc(Nc2ncnc3c2c(-c2ccccc2)cn3[C@@H]2OC[C@@H](O)[C@H]2O)cc1
IC50 (Adenosine kinase): 3 nM
inhibition in vivo at 20 mg/kg (Rattus norvegicus [1]): 41%

Nc1cccc(-c2cn([C@@H]3OC[C@@H](O)[C@H]3O)c3ncnc(Nc4ccc(F)cc4)c23)c1
IC50 (Adenosine kinase): 10 nM
inhibition in vivo at 20 mg/kg (Rattus norvegicus [1]): 31%

O[C@@H]1[C@H](O)CO[C@H]1n1cc(-c2ccccc2)c2c(Nc3ccccc3)ncnc21
IC50 (Adenosine kinase): 4 nM
inhibition in vivo at 20 mg/kg (Rattus norvegicus [1]): 78%

Cc1ccccc1-c1cn([C@@H]2OC[C@@H](O)[C@H]2O)c2ncnc(Nc3ccc4c(c3)OCCO4)c12
IC50 (Adenosine kinase): 1 nM
inhibition in vivo at 20 mg/kg (Rattus norvegicus [1]): 99%

Nc1ncnc2c1c(I)cn2[C@@H]1OC[C@@H](O)[C@H]1O
IC50 (Adenosine kinase): 6 nM

Nc1ncnc2c1c(I)cn2[C@@H]1OC2(CC2)[C@@H](O)[C@H]1O
IC50 (Adenosine kinase): 600 nM
